37 variants from the RNAGym collection of RNA variant scans (doi:10.1126/science.aae0568) can be followed below.

The chains are these.
B1: tRNA (parent)
chain: GUUCCGUUGGCGUAAUGGUAACGCGUCUCCCUCCUAAGGAGAAGACUGCGGGUUCGAGUCCCGUACGGAACG

This sample holds only a part of the variants without activity.

The variants in this data set derive from B1. The data set can be described thus: yeast fitness relative to wild type (ratio to wild type); higher = fitter; tRNA-Arg(CCU), competitive growth, 37 C, YPD. Put shortly:
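Genotype frequency changes were the basis for Darwinian fitness relative to wild type. The frequencies came from 100-nucleotide paired-end sequencing of gene amplicons from the start population and each end population of pooled yeast strains with tRNA-Arg(CCU) gene variants at the native locus. Competition ran in YPD at 37°C for 24 hours in six replicates, genotypes needed ≥ 100 starting reads, and estimates < 0.5 were set to 0.5.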
Consider GUUCCGUUGGCGUAAUGGUAACGCGUCUCCGUCCUAAGGAGAAGACUGCGGGUUCGCGUCCGGUACGGAACG [C31G A57C C62G], for which the yeast fitness was determined as 0.703. As to GUUCCGUUGGCGUAAUGGUAACGCGUCUCCGUCCUACGGAGAAGACUGCGGCUUCGAGUCGCGUAUGGAACG [C31G A37C G52C C61G C66U], the yeast fitness is ≤ 0.5. Take GUUCCGUUGGCGUAAUGGUAACGCGUCUCCAUCCUGAGGAGAAGACUGCGGGUUCGAGUCCCGUACGGAACG [C31A A36G]: the yeast fitness worked out at 0.78. Regarding GUUCCGUUGGCGUAAUGGUAACGCGUCUCCGUCCUUAGGAGAAGACUGCGGGUUCGAGUCCCGUACGGAACG [C31G A36U], the yeast fitness is 0.615. Take GUUCCGUUGGCGUAAUGGUAACGCGUCUCCGUCCUAAGGAGAGGACUGUGGGUUCGAGUCACGUACGGAACG [C31G A43G C49U C61A]: the yeast fitness is ≤ 0.5. For the variant GUUCCGUUGGCGUAAUGGUAACGCGUCUCCGUCCUAUGCAGCAGACUGCGGGUUCGAGUCCCGUACGGAACG [C31G A37U G39C A42C], the yeast fitness is ≤ 0.5. Turning to GUUCCGUUGGCGUAAUGGUAACGCGUCUCCGUCCUAAGGAGAAGACUGCGGGUUCGUGUCCCGUACGGCACG [C31G A57U A69C], the yeast fitness is ≤ 0.5.

With GUUCCGUUGGCGUAAUGGUAACGCGUCUCCAUCCUAAGGCGAAGACUGCGGAUUCGAGUCCCGUACGCAACG [C31A A40C G52A G68C], the yeast fitness was ≤ 0.5. Regarding GUUCCGUUGGCGUAAUGGUAACGCGUCUCCAUCCUAAAGAGAAGACUGCGGGUUCGAGUCCCGUACGGAACG [C31A G38A], the yeast fitness was found to be 0.792.

On to GUUCCGUUGGCGUAAUGGUAACGCGUCUCCGUCCUAAGGGGAAGAAUGCGGGUUCGAGUCCCGUACGGAACG [C31G A40G C46A], for which the yeast fitness is 0.618. For the variant GUUCCGUUGGCGUAAUGGUAACGCGUCUCCAUCCUAAGGAGAAGACUGUGGGUUCGAGUCCCGUACGGAACG [C31A C49U], the yeast fitness was determined as 0.867.

Take GUUCCGUUGGCGUAAUGGUAACGCGUCUCCGUCCUAAGGAGAAGGCUGCGGGUUCGAGUCCCGUACGGAACG [C31G A45G]: the yeast fitness is 0.809. To GUUCCGUUGGCGUAAUGGUAACGCGUCUCCGUCCUACGGAGAAGACUGCGGCUUCGAGUCACGUAUGGAACG [C31G A37C G52C C61A C66U] belongs 0.527; to GUUCCGUUGGCGUAAUGGUAACGCGUCUCCAUGCUAAGGAGAAGACUGCGCGUUCGAGUGCCGUACGGAACG [C31A C33G G51C C60G], ≤ 0.5; to GUUCCGUUGGCGUAAUGGUAACGCGUCUCCAUCCUAAGGAGAGGCCUGCGGGUUCGAGUCCCGUACGGAACG [C31A A43G A45C], 0.541. Consider GUUCCGUUGGCGUAAUGGUAACGCGUCUCCGUCCUAAGGAGAAGCCUGCGGGUUCGAGUCCCGUUCGGAACG [C31G A45C A65U], for which the yeast fitness is ≤ 0.5. For the variant GUUCCGUUGGCGUAAUGGUAACGCGUCUCUCUCCCAGGGAGAAGACUGCGGGUUAGAGUCCCGUGCGGAACG [C30U U35C A37G C55A A65G], the yeast fitness is ≤ 0.5. Take GUUCCGUUGGCGUAAUGGUAACGCGUCUCCGUCCUCAGGAGAAGACUGCGGGUUCGAGUCUCGUACGGAACG [C31G A36C C61U]: the yeast fitness was ≤ 0.5. Take GUUCCGUUGGCGUAAUGGUAACGCGUCUCCGUCCUAAGGAGAAGACUGCGGGUUCGUCUCCCGUACGGAACG [C31G A57U G58C]: the yeast fitness is ≤ 0.5. As for GUUCCGUUGGCGUAAUGGUAACGCGUCUCCGUCCUCAGGAGAAGACCGCGGGUUCGAGUCCCGUACGGAACG [C31G A36C U47C], the yeast fitness was ≤ 0.5. GUUCCGUUGGCGUAAUGGUAACGCGUCUCCGUCCUUAGAAGAAGACUGCGGGUUCGAGUCCCGUACGGAACG [C31G A36U G39A]: the yeast fitness is ≤ 0.5. Consider GUUCCGUUGGCGUAAUGGUAACGCGUCUCUCACCUAAGGAGAAGACUGCGGGUUCGAGUCCCGUACGGAACG [C30U U32A], for which the yeast fitness amounted to 0.883. With GUUCCGUUGGCGUAAUGGUAACGCGUCUCUCUCCAAAGGAGAAGACUGCGAGUUCGAGUCCCGUACGGAACG [C30U U35A G51A], the yeast fitness is ≤ 0.5. For GUUCCGUUGGCGUAAUGGUAACGCGUCUCCAUCCUAAGGAGAAGACUGCGGGUCCGAGUCCCGUACGGAACG [C31A U54C], the yeast fitness was determined as 0.562. To GUUCCGUUGGCGUAAUGGUAACGCGUCUCUCUCCAAAGGAGAAGACUGCGGGUUCGAGUCCCGUACGGUACG [C30U U35A A69U] belongs ≤ 0.5; to GUUCCGUUGGCGUAAUGGUAACGCGUCUCCAUCCCAAGGAAAAGACUGCGGGUUCGGGUCCCGUACGGAACG [C31A U35C G41A A57G], ≤ 0.5. Turning to GUUCCGUUGGCGUAAUGGUAACGCGUCUCCGUCGUAAGGUGAAGACUGCGGGUUCGAGUCCCGUACGGAACG [C31G C34G A40U], the yeast fitness is ≤ 0.5. For the variant GUUCCGUUGGCGUAAUGGUAACGCGUCUCCGUCCUUAGGAGAAGACUGCGGGUUCGAGUCCCGUUCGGAACG [C31G A36U A65U], the yeast fitness is 0.517. As for GUUCCGUUGGCGUAAUGGUAACGCGUCUCUCACCUUUGGAGAAGACUGCGGGUUCGAGUCCUGUACGGAACG [C30U U32A A36U A37U C62U], the yeast fitness is ≤ 0.5. The same measure for GUUCCGUUGGCGUAAUGGUAACGCGUCUCCAUCCUAAGGAGAAGACUCCGGGUUCGAGUCACGUACGGAGCG [C31A G48C C61A A70G]: ≤ 0.5; for GUUCCGUUGGCGUAAUGGUAACGCGUCUCCAUCCUAAGGAGAAGACUGCGGGUUCGUGUCCCGUACGGAACG [C31A A57U]: 0.626; for GUUCCGUUGGCGUAAUGGUAACGCGUCUCCGUCCUAAGGAGCAGACUGCGGGUUUGAGUCCCGUACGAAACG [C31G A42C C55U G68A]: 0.542. Regarding GUUCCGUUGGCGUAAUGGUAACGCGUCUCCGUCCUAAGGAGUAGACUGCGGGUUCGAGUCCUGUACGGAACG [C31G A42U C62U], the yeast fitness is 0.742. Take GUUCCGUUGGCGUAAUGGUAACGCGUCUCCGUCCUAAGGAGAAGGCUGCGGGUUCUAGUCCCGUACGGAACG [C31G A45G G56U]: the yeast fitness is 0.561.

For the variant GUUCCGUUGGCGUAAUGGUAACGCGUCUCUCUCCUAAGGAGAAGACUGCGGGUUCGAGGCCCGUAUGAAACG [C30U U59G C66U G68A], the yeast fitness is ≤ 0.5. The same measure for GUUCCGUUGGCGUAAUGGUAACGCGUCUCCAUCCUAAGGAGGAGACUGGGGGUUCGAGUCCUGUACGGAACG [C31A A42G C49G C62U]: ≤ 0.5; for GUUCCGUUGGCGUAAUGGUAACGCGUCUCCAUCCUAAGGAGAUGACUGCGGGUUCGGGUCCCGUACGGAACG [C31A A43U A57G]: 0.559.
